Active and inactive are the calls of the source. The rule behind the calls is not given here.

Holding throughout (type): cell-based
Assay [1] can be described thus: Potentiation of genistein-induced human CFTR delta F508 mutant gating activity expressed in forskolin-stimulated FRT cells assessed as increase in iodine influx measured as decrease in YFP fluorescence after 24 hrs at 27 degC. The essentials:
(§1)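 Potentiator plate-reader assay. FRT cells coexpressing human ΔF508-CFTR and YFP-H148Q/I152L, grown 18−24 h at 37 °C, then rescued 18−24 h at 27 °C. Cells are washed, then given 10 min of forskolin 20 μM plus compound in PBS (eight concentrations, 0−50 μM final). I⁻ influx comes from the YFP quench after iodide addition (2 s baseline, 12 s), by exponential regression. Controls are DMSO and genistein. EC50/Vmax come from four-parameter logistic fits; triplicate.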

Assay [2] concerns the target Cystic fibrosis transmembrane conductance regulator (Homo sapiens, UniProt P13569, F508DEL). Put plainly: (§2) Activity at human CFTR delta F508 mutant expressed in forskolin-stimulated FRT cells assessed as increase in iodine influx measured as decrease in YFP fluorescence after 18 to 24 hrs at 37 degC in presence of genistein. The essentials: (§3)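 Corrector plate-reader assay. FRT cells stably coexpressing human ΔF508-CFTR and YFP-H148Q/I152L, grown 24 h at 37 °C, then exposed to compound for 16−20 h (up to 25 μM, eight concentrations). Cells are washed, then given forskolin 20 μM plus genistein 50 μM in PBS for 20 min. I⁻ influx comes from the YFP quench recorded 2 s baseline plus 12 s after iodide addition, fitted by exponential regression. Controls are DMSO vehicle and a reference corrector. EC50/Vmax come from four-parameter logistic fits; triplicate.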

In assay [3] the test system is FRT. Put plainly: Potentiation of genistein-induced human CFTR delta F508 mutant gating activity expressed in forskolin-stimulated FRT cells assessed as increase in iodine influx measured as decrease in YFP fluorescence after 24 hrs at 27 degC relative to control. The essentials:
as §1

Assay [4] addresses Cystic fibrosis transmembrane conductance regulator (Homo sapiens, UniProt P13569). The assay is described as §2. The note with it: frt. The essentials: as §3
The subject of assay [5] is Cystic fibrosis transmembrane conductance regulator (Homo sapiens), P13569 [F508del]. Nature of the assay: Activity at human CFTR delta F508 mutant expressed in forskolin-stimulated basolateral membrane permeabilized FRT cells assessed as increase in apical chloride current at 10 uM after 18 to 24 hrs at 37 degC by short-circuit assay in presence of genistein. The essentials:
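Short-circuit current. ΔF508-CFTR FRT cells are cultured 7−9 days on permeable inserts, then given compound for 18−24 h at 37 °C. Apical Cl⁻ current is recorded after basolateral permeabilization under an apical-to-basolateral Cl⁻ gradient. Forskolin 20 μM and genistein 50 μM are added, followed by CFTRinh-172 10 μM.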

The test system of assay [6] is FRT. Nature of the assay: Potentiation of genistein-induced human CFTR delta F508 mutant gating activity expressed in forskolin-stimulated basolateral membrane permeabilized FRT cells assessed as increase in apical chloride current at 3 to 100 uM after 24 hrs at 27 degC by short-circuit assay. The essentials:
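Short-circuit current. ΔF508-CFTR FRT cells are cultured 7−9 days on permeable inserts and temperature-rescued 18−24 h at 27 °C. Apical Cl⁻ current is recorded in basolateral-permeabilized monolayers under an apical-to-basolateral Cl⁻ gradient. Forskolin 20 μM is added, then test compound, with CFTRinh-172 10 μM at the end.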

Where [7] appears, read: Homo sapiens, FRT, 24 h, read-out: EC50.

Cystic fibrosis transmembrane conductance regulator (Homo sapiens, UniProt P13569, F508DEL), sequence (P13569 as listed by the source): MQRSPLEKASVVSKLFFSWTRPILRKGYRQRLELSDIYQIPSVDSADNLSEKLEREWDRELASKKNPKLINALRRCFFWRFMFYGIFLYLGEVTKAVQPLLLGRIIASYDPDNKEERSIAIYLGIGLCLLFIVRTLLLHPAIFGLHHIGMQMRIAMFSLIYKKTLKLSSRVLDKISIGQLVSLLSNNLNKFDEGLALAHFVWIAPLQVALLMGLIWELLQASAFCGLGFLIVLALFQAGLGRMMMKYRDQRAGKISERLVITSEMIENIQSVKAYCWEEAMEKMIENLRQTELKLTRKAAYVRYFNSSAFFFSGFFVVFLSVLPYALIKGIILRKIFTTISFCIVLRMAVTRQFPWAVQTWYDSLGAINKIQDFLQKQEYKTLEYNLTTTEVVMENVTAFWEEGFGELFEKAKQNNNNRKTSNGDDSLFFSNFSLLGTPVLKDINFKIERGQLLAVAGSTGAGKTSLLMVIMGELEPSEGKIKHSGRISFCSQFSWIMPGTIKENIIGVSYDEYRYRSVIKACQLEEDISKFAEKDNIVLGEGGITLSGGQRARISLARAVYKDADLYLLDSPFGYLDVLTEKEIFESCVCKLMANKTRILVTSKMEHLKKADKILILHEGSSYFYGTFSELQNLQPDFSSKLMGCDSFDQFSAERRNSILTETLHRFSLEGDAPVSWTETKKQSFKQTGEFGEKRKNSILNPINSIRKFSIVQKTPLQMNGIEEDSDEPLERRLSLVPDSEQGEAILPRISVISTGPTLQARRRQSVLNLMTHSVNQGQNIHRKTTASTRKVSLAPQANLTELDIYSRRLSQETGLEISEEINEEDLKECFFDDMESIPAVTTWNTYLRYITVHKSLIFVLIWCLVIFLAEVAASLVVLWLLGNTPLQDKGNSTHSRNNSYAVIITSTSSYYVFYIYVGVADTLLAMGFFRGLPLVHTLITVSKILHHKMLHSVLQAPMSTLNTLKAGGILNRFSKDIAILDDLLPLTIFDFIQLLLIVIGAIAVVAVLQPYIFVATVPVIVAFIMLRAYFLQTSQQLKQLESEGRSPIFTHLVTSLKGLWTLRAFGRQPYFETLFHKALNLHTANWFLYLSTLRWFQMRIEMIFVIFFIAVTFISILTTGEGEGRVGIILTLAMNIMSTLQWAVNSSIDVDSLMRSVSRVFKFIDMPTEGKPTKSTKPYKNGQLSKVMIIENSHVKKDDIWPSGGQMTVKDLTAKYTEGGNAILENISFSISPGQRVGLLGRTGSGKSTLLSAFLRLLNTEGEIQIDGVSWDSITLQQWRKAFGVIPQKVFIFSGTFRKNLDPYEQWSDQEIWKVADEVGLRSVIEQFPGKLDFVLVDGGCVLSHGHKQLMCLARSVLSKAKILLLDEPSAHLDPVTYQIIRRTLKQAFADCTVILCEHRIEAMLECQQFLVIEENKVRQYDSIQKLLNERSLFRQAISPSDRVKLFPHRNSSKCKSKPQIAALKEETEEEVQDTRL
Cystic fibrosis transmembrane conductance regulator (Homo sapiens, UniProt P13569), sequence (P13569 as listed by the source): as above
Cystic fibrosis transmembrane conductance regulator (Homo sapiens), P13569 [F508del], sequence (P13569 as listed by the source): as above

`Cc1cc(C)c2cc(C#N)c(NCCNC(=O)c3ccncc3)nc2c1`: the EC50 in assay [1] (setting [7]) was 10 µM; in assay [2], 7.3 µM. Besides, the Vmax in the assay with FRT [3] is 220 µM/s.

Take `Cc1cc(C)c2cc(C#N)c(NCCCNC(=O)c3ccncc3)nc2c1`: the EC50 in assay [1] (setting [7]) amounted to 13.2 µM; in assay [2], 8.2 µM. Further, in the assay with FRT [3], the Vmax came to 53 µM/s.

Take `COc1cccc(OC)c1C(=O)NCCNc1nc2cc(C)cc(C)c2cc1C#N`: the EC50 is 11.5 µM in assay [1] (setting [7]) and 3.7 µM in assay [2]. The Vmax in the assay with FRT [3] is 119 µM/s.

For `COc1ccc(C(=O)NCCNc2nc3cc(C)cc(C)c3cc2C#N)nc1`, the EC50 in assay [1] (setting [7]) came out at 3.4 µM; in assay [2], 2.7 µM. The Vmax with FRT [3] is 70 µM/s.

For `COc1ccccc1C(=O)N1CCN(c2nc3cc(C)cc(C)c3cc2C#N)CC1`, the EC50 in assay [1] (setting [7]) was 1 µM; in assay [4], “Not Active”. In the assay on FRT [3], the Vmax was 129 µM/s.

Consider `COc1ccccc1C(=O)NCCCNc1nc2cc(C)cc(C)c2cc1C#N`, for which the EC50 in assay [1] (setting [7]) is 27.6 µM; in assay [4], “Not Active”. In the assay on FRT [3], the Vmax was 254 µM/s.

With `COc1ccc(C(=O)N2CCN(c3nc4cc(C)cc(C)c4cc3C#N)CC2)cc1`, the EC50 is 1.3 µM in assay [1] (setting [7]) and “Not Active” in assay [4]. Further, the Vmax in the assay on FRT [3] was determined as 281 µM/s.

With `COc1ccc(C(=O)NCCNc2nc3cc(C)cc(C)c3cc2C#N)cc1OC`, the EC50 in assay [1] (setting [7]) was found to be 48 µM; in assay [2] it was 1.5 µM. Besides, in the assay with FRT [3], the Vmax worked out at 216 µM/s.

On to `Cc1cc(C)c2cc(C#N)c(NCCCNC(=O)c3ccccn3)nc2c1`, for which the results for the EC50 in assay [1] (setting [7]) and in assay [4] were 6.1 µM and “Not Active”, respectively. In addition, the Vmax in the assay with FRT [3] worked out at 233 µM/s.

In the case of `COc1ccc(C(=O)NCCNc2nc3cc(C)cc(C)c3cc2C#N)cc1`, the outcome (in assay [5]; with FRT [6]) was Active. Further, the results for the EC50 in assay [1] (setting [7]) and in assay [2] were 4.1 µM and 3 µM, respectively. In the assay on FRT [3], the Vmax came to 181 µM/s.

For the compound `Cc1cc(C)c2cc(C#N)c(N3CCN(C(=O)c4ccncc4)CC3)nc2c1`, the EC50 entry in assay [1] (frt) and in assay [4] was “Not Active” each time.

As to `Cc1cc(C)c2cc(C#N)c(NCCNC(=O)c3ccccc3)nc2c1`, the EC50 in assay [1] (setting [7]) was 10 µM; in assay [4] it was “Not Active”. Also, the Vmax in the assay on FRT [3] came out at 210 µM/s.

For the compound `Cc1cc(C)c2cc(C#N)c(NCCNC(=O)c3cnccn3)nc2c1`, the 50% effective concentration (EC50) entry was “Not Active” in assay [1] (frt) and 6.7 µM in assay [2].

Turning to `COc1cccc(C(=O)N2CCN(c3nc4cc(C)cc(C)c4cc3C#N)CC2)c1`, the values for the EC50 in assay [1] (setting [7]) and in assay [4] were 1.2 µM and “Not Active”, respectively. Moreover, in the assay on FRT [3], the Vmax was found to be 200 µM/s.

Take `COc1cccc(C(=O)NCCCNc2nc3cc(C)cc(C)c3cc2C#N)c1`: the EC50 in assay [1] (setting [7]) and in assay [2] was 4.6 µM in each case. Also, the maximal velocity (Vmax) with FRT [3] was found to be 147 µM/s.

`COc1cccc(C(=O)NCCNc2nc3cc(C)cc(C)c3cc2C#N)c1`: the outcome (in assay [5]; with FRT [6]) was Active. Besides, the EC50 in assay [1] (setting [7]) was 5.9 µM; in assay [2], 2.2 µM. Moreover, in the assay with FRT [3], the Vmax is 216 µM/s.

Consider `COc1ccc(C(=O)NCCCNc2nc3cc(C)cc(C)c3cc2C#N)cc1`, for which the concentration giving a half-maximal response (EC50) in assay [1] (setting [7]) came out at 5 µM; in assay [2] it was 4.3 µM. In addition, the Vmax in the assay with FRT [3] turned out to be 231 µM/s.

`Cc1cc(C)c2cc(C#N)c(NCCNC(=O)c3cccnc3)nc2c1`: the EC50 in assay [1] (setting [7]) is 13.2 µM; in assay [2], 2.7 µM. Also, the Vmax in the assay on FRT [3] turned out to be 242 µM/s.

In the case of `Cc1cc(C)c2cc(C#N)c(NCCCNC(=O)c3cccnc3)nc2c1`, the EC50 in assay [1] (setting [7]) amounted to 16 µM; in assay [2] it was 3 µM. Also, in the assay on FRT [3], the Vmax is 115 µM/s.

As for `Cc1cc(C)c2cc(C#N)c(N3CCN(C(=O)c4cccnc4)CC3)nc2c1`, the EC50 entry in assay [1] (frt) and in assay [4] was “Not Active” each time.

Regarding `COc1ccccc1C(=O)NCCNc1nc2cc(C)cc(C)c2cc1C#N`, the values for the EC50 in assay [1] (setting [7]) and in assay [2] were 2.3 µM and 11 µM, respectively. The Vmax with FRT [3] stood at 154 µM/s.

As to `Cc1cc(C)c2cc(C#N)c(NCCNC(=O)c3ccccn3)nc2c1`, the results for the EC50 in assay [1] (setting [7]) and in assay [4] were 1.2 µM and “Not Active”, respectively. Also, in the assay on FRT [3], the Vmax is 80 µM/s.

As for `Cc1cc(C)c2cc(C#N)c(N3CCN(C(=O)c4ccccn4)CC3)nc2c1`, the EC50 in assay [1] (setting [7]) is 7.4 µM; in assay [4], “Not Active”. In the assay on FRT [3], the Vmax came out at 102 µM/s.

Regarding `COc1ccc(C(=O)NCCNc2nc3cc(C)cc(C)c3cc2C#N)c(OC)c1`, the EC50 is 55 µM in assay [1] (setting [7]) and 4.2 µM in assay [2]. Moreover, the Vmax in the assay with FRT [3] came out at 426 µM/s.

What is called EC50 is the concentration that produces a half-maximal response. As a reminder, the Vmax is the top rate of the reaction or transport when substrate is in excess.

(Values after ChEMBL document CHEMBL2016518, “Structure-activity relationships of cyanoquinolines with corrector-potentiator activity in ΔF508 cystic fibrosis transmembrane conductance regulator protein” (J Med Chem, 2012).)
